Measurements gathered from unrelated publications.
Lines come from different studies, so protocols differ.
Target: Mitogen-activated protein kinase 12 (MAPK12, Homo sapiens, UniProt P53778)
Residues used in one study (P53778 1-367): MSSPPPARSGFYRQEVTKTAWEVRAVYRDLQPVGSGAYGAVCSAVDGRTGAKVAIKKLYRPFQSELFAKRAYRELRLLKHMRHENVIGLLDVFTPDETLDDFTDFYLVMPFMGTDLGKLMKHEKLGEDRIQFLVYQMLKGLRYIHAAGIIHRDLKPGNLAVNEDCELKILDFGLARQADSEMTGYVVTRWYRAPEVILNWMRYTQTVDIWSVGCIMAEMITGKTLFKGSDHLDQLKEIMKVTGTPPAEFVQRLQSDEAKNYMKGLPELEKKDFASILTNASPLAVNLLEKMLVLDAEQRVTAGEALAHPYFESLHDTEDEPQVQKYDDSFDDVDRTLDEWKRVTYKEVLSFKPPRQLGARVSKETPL

SMILES | observed | action | technique | concentration | quantity | value
CS(=O)(=O)c1cc(C2(NC(=O)c3cncc4c3cnn4-c3ccc(F)cc3)CC2)ccn1 | cell-free assay | – | competition with immobilised ligand | 1 µM | remaining binding | 100%
COc1cc2ncnc(Nc3ccc(Oc4ccccc4)cc3C)c2cc1OC | enzyme activity | inhibitor | – | 1 µM | inhibition | 4%
N#CC1(c2ccccn2)CCN(Cc2cc(C(=O)N3CCCC3)c(=O)n3ccccc23)CC1 | cell-free assay | – | competition with immobilised ligand | 1 µM | remaining binding | 100%
O=C(Nc1cnn(-c2csc(C(=O)NC3COC3)c2)c1)Nc1ccccc1Cl | enzyme activity | inhibitor | – | 5 µM | remaining activity | 99.4%
Nc1ncnc2occ(-c3ccc(NC(=O)Nc4cc(C(F)(F)F)ccc4F)cc3)c12 | cell-free assay | inhibitor | – | 20 µM | remaining signal | 0.5%
CNC(=O)c1cc(Oc2ccc(NC(=O)Nc3ccc(Cl)c(C(F)(F)F)c3)cc2)ccn1 | cell-free assay | – | – | 0.5 µM | remaining signal | 94.2%
CCC(=O)N[C@H]1CC[C@@H](C(=O)N(C)c2ccc(-c3nc4ccccc4o3)cc2)C1 | cell-free assay | – | competition with immobilised ligand | 1 µM | remaining binding | 67%
Oc1cccc(-c2nc(N3CCOCC3)c3oc4ncccc4c3n2)c1 | enzyme activity | inhibitor | – | 10 µM | remaining activity | 76%
CN1CC(Oc2cnc(C#N)cc2-c2ccn3nc(NC(=O)C4CC4)cc3c2)C1 | enzyme activity | inhibitor | – | 1 µM | inhibition | -1%
CC(C)(C)c1nc(-c2cccc(NS(=O)(=O)c3c(F)cccc3F)c2F)c(-c2ccnc(N)n2)s1 | enzyme activity | inhibitor | radiometric | 1 µM | remaining activity | 102%
CCN(CC)CCNC(=O)c1c(C)[nH]c(/C=C2\C(=O)Nc3ccc(F)cc32)c1C | enzyme activity | inhibitor | – | 0.3 µM | inhibition | -10%
N#CCCc1ccc2c(c1)-c1[nH]c3ccc([N+](=O)[O-])cc3c1CC(=O)N2 | cell-free assay | – | – | 0.5 µM | remaining signal | 98.9%
CC(=O)C1=C(C)N(c2cccc(C(F)(F)F)c2)C(=O)N[C@@H]1c1ccc(C#N)nc1 | cell-free assay | – | competition with immobilised ligand | 1 µM | remaining binding | 77.4%
COc1cc(Cl)c(C(=O)N[C@@H](CN[C@H]2CC[C@@H](N)CC2)Cc2ccc(C#N)cc2)cc1-c1ccc(CN[C@H](C)c2ccc(C)cc2)o1 | enzyme activity | inhibitor | – | 1 µM | remaining activity | 109%
CNC(=O)Nc1ccc2c(c1)CC[C@@]21OC(=O)N(CC(=O)N(Cc2ccc(F)cc2)[C@@H](C)C(F)(F)F)C1=O | cell-free assay | – | competition with immobilised ligand | 1 µM | remaining binding | 63%
Cn1c(=O)n(-c2ccc(C(C)(C)C#N)cc2)c2c3cc(-c4cnc5ccccc5c4)ccc3ncc21 | enzyme activity | inhibitor | – | 10 µM | remaining activity | 101%
Cc1ccc(Nc2nccc(N(C)c3ccc4c(C)n(C)nc4c3)n2)cc1S(N)(=O)=O | enzyme activity | inhibitor | – | 10 µM | inhibition | -5%
Oc1cccc(-c2nc(N3CCOCC3)c3oc4ncccc4c3n2)c1 | cell-free assay | – | – | 0.5 µM | remaining signal | 93.4%
CCOc1cc(-c2nncn2C)ccc1Nc1ncc2cc(C)nc(NCC(C)(C)C)c2n1 | enzyme activity | inhibitor | FRET | 1 µM | inhibition | < 15%
COc1cc(Nc2cnc(C#N)c(O[C@H](C)CN(C)C)n2)ncc1-c1cnn(C)c1 | enzyme activity | inhibitor | radiometric | 10 µM | remaining activity | 109%
CCS(=O)(=O)c1cc2cc(C[C@](O)(CC(C)(C)c3ccc(F)cc3C(N)=O)C(F)(F)F)[nH]c2cn1 | cell-free assay | – | competition with immobilised ligand | 1 µM | remaining binding | 100%
CCN(CC)c1ccc(C2=NNC(=O)CC2C)cc1[N+](=O)[O-] (stereo not shown) | enzyme activity | inhibitor | – | 10 µM | remaining activity | 104%
Nc1nc(Nc2ccccc2)sc1C(=O)c1c(F)cccc1F | enzyme activity | inhibitor | – | 10 µM | remaining activity | 77%
CCCOc1ccc(OC)c(F)c1C(=O)c1ccc(C(=O)N[C@@H]2CNC[C@H]2NC(=O)c2ccc3[nH]ncc3c2)cc1 | enzyme activity | inhibitor | – | 10 µM | remaining activity | 97%
O=C(NC[C@@H]1[C@H]2CN(C(=O)OCc3cc(C(F)(F)F)cc(C(F)(F)F)c3)C[C@@H]12)c1ccc2[nH]nnc2c1 | cell-free assay | – | competition with immobilised ligand | 1 µM | remaining binding | 100%
Cc1ccc(C(=O)Nc2ccc(CN3CCN(C)CC3)c(C(F)(F)F)c2)cc1C#Cc1cnc2cccnn12 | enzyme activity | inhibitor | – | 23.5 nM | remaining activity | 70%
COc1cc(/C=C/C(=O)CC(=O)/C=C/c2ccc(O)c(OC)c2)ccc1O | enzyme activity | inhibitor | – | 1 µM | activity vs control | 101%
C[C@H](c1ccc(F)cc1)N(Cc1cccc(C(=O)O)c1)C(=O)c1cnc2ccccc2c1 | cell-free assay | – | competition with immobilised ligand | 1 µM | remaining binding | 65%
